Phagocyt inh: inhibitors of macrophage phagocytosis, primary screen, imaging, J774A.1 cells, IgG beads | J774A.1 macrophage IgG-bead phagocytosis | 110,000 tested, 0.07% active | inhibition, % at 5 µM;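 active = inhibition above the mean of the plate negative controls plus 5 SD, cut at about 13% in these data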;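 note: phagocytic index as fraction of beads internalized from green versus red external bead signal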
Yeast lifespan up: compounds extending yeast replicative lifespan, primary screen, S. cerevisiae, OD615 | S. cerevisiae growth with nicotinamide; deaD strain in restrictive glucose medium | inhibition of the nicotinamide effect, % at 10 µM | 130,000 tested, 0.68% active;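 active = inhibition above a set limit, placed 3 SD over the median of all compounds, cut at about 26% in these data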
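Test system – modified budding yeast, DeaD strain · Compound – single dose 10 µM compound, 0.25% DMSO · Times – culture preincubation 4 h, compound exposure 48 h, both 30 °C · Detection – optical density (absorbance) at 615 nm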
Yeast growth inh: growth inhibitors of yeast BB579 in restrictive medium, primary screen, yeast lifespan-shortening project, S. cerevisiae | OD615, 48 h | AID 804, 2007 | inhibition, % at 10 µM | 140,000 tested, 0.51% active;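 active = inhibition above a set limit, 3 SD over the mean compound inhibition, cut at about 44% in these data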
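Material: Saccharomyces cerevisiae DeaD strain BB579, replicative lifespan model yeast; buffer or medium: CSMM-D restrictive synthetic medium containing dextrose (glucose); compound: 10 µM single dose, DMSO 0.25%; timing: 48 h compound exposure at 30 °C after 4 h preincubation; signal: turbidity as optical density at 615 nm; benchmarks: positive control amphotericin B 10 µg/mL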
RAM inhibit: inhibitors of the yeast RAM network, primary screen, dse1pr::URA3 reporter, 5-FOA selection | AID 868, 2007 | inhibition, % at 50 µM | 190,000 tested, 1.8% active | S. cerevisiae dse1pr::URA3 reporter, 5-FOA growth OD615, 2 d; analog-sensitive cbk1-as2 kinase mutant strain;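 active = inhibition above a set limit, 3 SD over mean compound inhibition, cut at about 8.4% in these data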;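 note: inhibition rescues growth on 5-FOA so higher OD means more RAM inhibition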
Numbers stand for hits; i = inactive; nt = no result given. Hits are enriched below; roughly 2.7% of the tested compounds scored in any of these assays.

SMILES	Phagocyt inh	Yeast lifespan up	Yeast growth inh	RAM inhibit
O=C1/C(=C\c2ccc3ccccc3c2)CCCc2ccccc21	nt	nt	i	11
O=C(Nc1ccccc1-c1nnc(SCc2ccc(Cl)cc2Cl)o1)c1ccccc1	i	i	i	10
CCOC(=O)N/N=C/c1ccc(OCCSc2ccc(Cl)cc2)c(OC)c1	nt	i	i	9.9
O=C(c1ccc(COCC(F)(F)F)o1)N1CCCC1	nt	nt	nt	i
Cc1ccc(-c2nnc(SCC(=O)Nc3cccc(C(=O)N4CCOCC4)c3)n2C)cc1	i	i	i	i
Cc1ccc2c(c1)-c1nc3ccccc3cc1C2=NC1CCCCC1	i	i	47.0	i
COCCCNC(=S)N1CCCN(c2nc3cc(C)c(C)cc3cc2C#N)CC1	nt	nt	nt	i
COC(=O)CN1C(=S)N(c2ccc(OC)cc2)C(=O)/C1=C/c1ccc(OC)cc1	nt	nt	nt	11
CCCCCCCSc1nc(N)cc(=O)[nH]1	i	i	i	i
COc1ccc(-c2noc(-c3ccccc3-c3ccccc3)n2)cc1OC	i	i	i	11
COCCNC(=O)c1c(N)n(-c2cccc(C)c2)c2nc3ccccc3nc12	i	i	i	10.0
CCOC(=O)CSc1nc2ccccc2c(=O)n1C	nt	i	i	i
CCOC(=O)c1c(-c2ccc(C)s2)csc1NC(=O)c1cccs1	i	i	i	i
Cc1nc2ccccn2c1C(=O)CSc1cccc(Cl)c1	nt	nt	nt	i
CC(C)C(=O)N(c1ccc2oc(=O)sc2c1)S(=O)(=O)c1ccccc1	i	i	i	11
CCOC(=O)c1cnc(SC2CC(=O)N(c3cccc(OC)c3)C2=O)nc1N (configuration not stated)	i	i	i	10
Cc1ccc(-n2c(CSc3nc(C)cc(C)n3)nnc2SCC(=O)NCc2ccco2)cc1	nt	i	i	i
CCOC(=O)CCSc1nc(-c2ccc3c(c2)OCO3)cc(C(F)(F)F)c1C#N	i	i	i	11
CC(/C=N/n1c(COc2ccccc2)n[nH]c1=S)=C\c1ccccc1	nt	i	i	8.4
COc1cc(NS(C)(=O)=O)cc(OC)c1OC	nt	nt	nt	i
CCOC(=O)/C(=N\Nc1ccc(OC)cc1)c1csc(Nc2ccccc2)n1	i	i	i	11
Cc1cc2nc(-c3ccc(SCC(=O)NC(C)C)nc3)[nH]c2cc1C	nt	nt	nt	i
CCOC(=O)COc1ccc(/C=C/[N+](=O)[O-])c(OCC(=O)OCC)c1	nt	i	i	i
Cc1ccn2c(/C=N/OCc3ccc(F)cc3)c(-c3ccc(Cl)cc3)nc2c1	i	i	i	9.7
O=C(O)C1CCC(Cn2c(SCc3cc(=O)n4cc(Cl)ccc4n3)nc3ccsc3c2=O)CC1 (configuration not stated)	nt	nt	nt	9.2
SMILES	Phagocyt inh	Yeast lifespan up	Yeast growth inh	RAM inhibit
CCCn1c(=O)c(C(=O)NCC2CCCO2)c(O)c2ccccc21 (configuration not stated)	nt	nt	nt	i
Cc1cc(C)c(C#N)c(SCC2COc3ccccc3O2)n1 (configuration not stated)	i	i	i	8.5
Cc1ccccc1N=C1NC(=O)/C(=C/c2cccn2-c2cccc(C(=O)O)c2)S1	nt	nt	nt	i
O=C(O)c1ccc2c3c(ncnc13)-c1ccccc1C2=O	i	i	96.1	i
Cc1ccc(OCc2nnc(SCC(=O)c3ccccc3)n2-c2ccccc2)cc1	nt	nt	i	9.4
Clc1ccc(CO/N=C/c2c(-c3ccccc3)nc3n2CCS3)c(Cl)c1	nt	i	i	11
Cc1ccc(NC(=O)COC(=O)/C(=C/c2cccs2)c2cccs2)cc1S(=O)(=O)N(C)C	i	i	i	8.9
COc1ccccc1-n1c(SCc2cc(=O)oc3cc(O)ccc23)nc2ccccc2c1=O	i	i	i	i
COc1ccc(NC(=O)CCN2C(=O)C3CC=C(Cl)CC3C2=O)cc1 (configuration not stated)	i	i	i	i
COC(=O)c1ccc2c(=O)n(CCCCCC(=O)NCCNC(C)=O)c(=O)[nH]c2c1	nt	nt	nt	i
CCn1ncc(Br)c1C(=O)Nc1cc(C(=O)OC)ccc1C(=O)OC	i	i	i	8.5
COc1cc(OC)c(C(=O)Nc2cccc(C(C)=O)c2)cc1OC	i	i	i	i
CCN(C(=O)CSc1ncnc2sc(C)c(C)c12)C1CCS(=O)(=O)C1 (configuration not stated)	nt	nt	nt	i
Cc1ccc2nc(NC(=O)CSc3nnc(C)c(=O)n3N)sc2c1	i	i	i	8.9
C=CCN(c1cccc(C(F)(F)F)c1)S(=O)(=O)c1cccc(C(=O)OCC(=O)Nc2ccccc2)c1	i	i	i	9.0
COc1ccccc1-n1c(SCC(=O)Nc2cccc3ccccc23)nc(O)cc1=O	190	i	i	i
COc1cccc(N(C(=O)CCl)C(C(=O)NCCc2ccccc2)c2cccs2)c1 (configuration not stated)	i	i	i	9.2
Cc1cc(C(=O)c2ccc(Cl)cc2)c(NC(=O)CCl)s1	i	i	i	i
COC(=O)C1=C(Nc2ccc(C)cc2)C=C(C)C(C(=O)OC)C1c1ccc(OC)cc1 (configuration not stated)	nt	nt	i	i
O=C1NCCCc2c1oc1ccc(O)cc21	i	i	i	i
Cc1nn(-c2ccccc2)c(C)c1/C=N\NS(=O)(=O)c1ccc(Cl)cc1	i	i	i	i
CCn1cc(C(=O)OCc2ccccc2)c(=O)c2ccc(C)nc21	i	i	i	i
CCn1c(Cc2ccccc2)nnc1SCC(=O)Nc1nc2ccccc2s1	i	i	i	i
C=CCN(C(=O)CNC(=O)c1ccco1)C(C(=O)NC1CCCCC1)c1ccccc1 (configuration not stated)	i	i	i	9.2
CCc1ccc(N(C(=O)Cc2cccs2)C(C(=O)NC2CCCCC2)c2cn(C)nc2C)cc1 (configuration not stated)	nt	i	i	8.5
SMILES	Phagocyt inh	Yeast lifespan up	Yeast growth inh	RAM inhibit
CN(C)S(=O)(=O)c1cccc(NC(=O)COC(=O)CCSc2ccc(Cl)cc2)c1	i	i	i	i
COc1ccc(/C=C/C(=O)c2c(O)cc(C)oc2=O)c(OC)c1	nt	i	i	i
O=C(CSc1nnc(-c2n[nH]c3ccccc23)n1-c1ccccc1)Nc1cccc(Cl)c1	i	i	i	8.8
CCCNC(=O)CN(C)CC(=O)Nc1ccccc1C#N	nt	nt	nt	i
O=C1NC(c2cccc([N+](=O)[O-])c2)Oc2ccccc21 (configuration not stated)	nt	nt	nt	i
O=C(c1cc(COc2c(F)cccc2F)on1)N1CCC(c2ccccc2F)C1 (configuration not stated)	nt	nt	nt	i
O=C(Cc1ccccc1)NCCSCc1ccc(Cl)cc1	nt	i	i	i
O=C1CC(C2CCCO2)C(=O)N1c1cccc(Cl)c1 (configuration not stated)	i	i	i	i
COc1ccc(CCNC(=O)CSc2nc(-c3ccco3)cc(C(F)(F)F)n2)cc1OC	i	i	i	i
C=CCn1c(=O)c(C(=O)NCCNCC)c(O)c2ccccc21	i	31.4	i	i
CSc1ccc(S(=O)(=O)N(C)Cc2ccccc2)cc1	nt	nt	nt	i
CCCn1nc(NC(=O)c2ccccn2)c2cc3cc(C)ccc3nc21	i	i	i	9.2
CCc1ccc(NC(=O)N(Cc2ccco2)C(C)c2cccs2)cc1 (configuration not stated)	i	i	i	11
CCCNC(=O)OC[C@H]1O[C@H](CCO/N=C(\C)CCN2CCc3nc(-c4ccccc4)c(-c4ccccc4)cc3C2)C=C[C@@H]1Oc1ccc(OC)cc1	nt	32	i	i
Cc1nnc(-c2cnn(C)c2N)n1CCCN1CCOCC1	nt	nt	nt	i

Screening results deposited in PubChem BioAssay by several laboratories.
